Assay results published in ChEMBL document CHEMBL1124497, “Thromboxane A2 synthetase inhibitors. 2. Syntheses and activities of tetrahydronaphthalene and indan derivatives” (J Med Chem, 1989).

Columns and labels:
Assay type in all cases: functional
Rattus norvegicus [1] = assay: Increase in serum prostaglandin I2 levels in incubated whole blood from rats, 1 hr following 1 mg/kg p.o.; details: route oral
Outline: (§1)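 Rats were dosed orally at 1 mg/kg with compound suspended in water; controls received vehicle. Whole blood was drawn from the external jugular vein under anesthesia at 1, 3 and 6 h, held on ice 15 min, then clotted at 37 °C for 1 h. Serum was separated at 1000g for 10 min. TXB₂, 6-keto-PGF₁α (the PGI₂ metabolite) and PGE₂ were measured by radioimmunoassay. Prostanoid enhancement is expressed as x-fold at 1 h.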

Rattus norvegicus [2] = assay: Inhibition of thromboxane B2 production in whole blood of rats, 6 hr after a peroral dose of 1.0 mg/kg; details: route oral; outline: as §1
Rattus norvegicus [3] = assay: Inhibition of thromboxane B2 production in whole blood of rats, 3h after a peroral dose of 1.0 mg/kg; details: route oral; outline: as §1
Rattus norvegicus [4] = assay: Inhibition of thromboxane B2 production in whole blood of rats 1 hr following 1 mg/kg p.o.; details: route oral; outline: as §1
Rattus norvegicus [5] = organism: Rattus norvegicus; assay: In vitro inhibition of thromboxane A2 production in rat platelet-rich plasma.
Outline: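 Citrated rat platelet-rich plasma (4 × 10⁷ platelets) was preincubated with compound for 1 min at room temperature with gentle shaking. Sodium arachidonate (final 0.5 mmol) started the reaction, which ran 5 min at room temperature with vigorous shaking. Indomethacin (final 0.1 mmol) stopped it. After centrifugation (1000g, 5 min), supernatant TXB₂ was measured by radioimmunoassay. IC₅₀ is the concentration giving 50% inhibition of TXB₂ production.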

Rattus norvegicus [6] = assay: Inhibition of thromboxane B2 production in whole blood of rat 75 min after intravenous injection of compound at 0.1 mg/kg; details: 1.25 h
Outline: (§2)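 The compound was given intravenously to rats in physiological saline; controls received vehicle. Whole blood was drawn from the external jugular vein under anesthesia at 15, 45 and 75 min. Samples were kept on ice 15 min, clotted at 37 °C for 1 h and centrifuged (1000g, 10 min). Serum TXB₂ was measured by radioimmunoassay and expressed as % inhibition.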

Rattus norvegicus [7] = assay: Enhancement of prostaglandin E2 levels in serum of incubated whole blood at 1 hr after an oral dose of 1 mg/kg; outline: as §1
Rattus norvegicus [8] = assay: Inhibition of thromboxane B2 production in whole blood of rat 45 min after intravenous injection of compound at 0.1 mg/kg; details: 0.75 h; outline: as §2
Rattus norvegicus [9] = assay: Inhibition of thromboxane B2 production in whole blood of rat 15 min after intravenous injection of compound at 0.1 mg/kg; details: 0.25 h; outline: as §2
Rattus norvegicus [10] = assay: Inhibition of thromboxane A2 production in whole blood of rats, 4 hr after a peroral dose of 0.1 mg/kg; details: route oral
Rattus norvegicus [11] = assay: Inhibition of thromboxane B2 production in whole blood of rats, 1 hr after a peroral dose of 0.1 mg/kg; details: route oral
Rattus norvegicus [12] = assay: Inhibition of thromboxane A2 production in whole blood of rats, 4 hr after a peroral dose of 1.0 mg/kg; details: route oral
Rattus norvegicus [13] = assay: Inhibition of thromboxane B2 production in whole blood of rats, 4 hr after a peroral dose of 0.1 mg/kg; details: route oral

| Compound | x fold (Rattus norvegicus [1]) | inhibition in vivo at 1 mg/kg (Rattus norvegicus [2]) [%] | inhibition in vivo at 1 mg/kg (Rattus norvegicus [3]) [%] | inhibition in vivo at 1 mg/kg (Rattus norvegicus [4]) [%] | IC50 (Rattus norvegicus [5]) [nM] | inhibition in vivo at 0.1 mg/kg (Rattus norvegicus [6]) [%] | x fold (Rattus norvegicus [7]) | inhibition in vivo at 0.1 mg/kg (Rattus norvegicus [8]) [%] | inhibition in vivo at 0.1 mg/kg (Rattus norvegicus [9]) [%] | inhibition in vivo at 0.1 mg/kg (Rattus norvegicus [10]) [%] | inhibition in vivo at 0.1 mg/kg (Rattus norvegicus [11]) [%] | inhibition in vivo at 1 mg/kg (Rattus norvegicus [12]) [%] | inhibition in vivo at 0.1 mg/kg (Rattus norvegicus [13]) [%] |
| --- | --- | --- | --- | --- | --- | --- | --- | --- | --- | --- | --- | --- | --- |
| O=C(O)c1ccc(OCCc2cncs2)cc1 | 3.14 | 54 | 83 | 88 | 3800 | – | – | – | – | – | – | – | – |
| Cl.O=C(O)C1Cc2ccc(Cn3ccnc3)cc2C1 (stereo unspecified) | 3.14 | 61 | 75 | 87 | 7200 | 32 | 7.27 | 46 | 58 | – | – | – | – |
| O=C(O)/C=C/c1ccc(Cn2ccnc2)cc1 [OZAGREL] | 2.5 | 11 | 42 | 91 | 4500 | 46 | 4.8 | 72 | 89 | – | – | – | – |
| O=C([O-])c1ccc2c(c1)CC(Cc1cncs1)C2.[Na+] (stereo unspecified) | 3.52 | 52 | 87 | 94 | 400 | 26 | 9.55 | 62 | 77 | – | – | – | – |
| Cl.O=C(O)c1cccc2c1CCCC2CCn1ccnc1 (stereo unspecified) | 3.02 | 76 | 93 | 93 | 5400 | 64 | 5.88 | 74 | 79 | – | – | – | – |
| O=C(O)c1ccc(OCCn2ccnc2)cc1 [DAZOXIBEN] | 1.9 | 8 | 21 | 50 | 11000 | – | 3.91 | 6 | 25 | – | – | – | – |
| C/C(=C\c1ccc(Cc2cccnc2)cc1)C(=O)O | 2.55 | 44 | 64 | 71 | 150 | – | 3.87 | – | – | – | – | – | – |
| Cl.O=C(O)c1ccc2c(c1)CC(Cn1ccnc1)CC2 (stereo unspecified) | 1.99 | – | – | 57 | 5600 | – | 4.27 | – | – | – | – | – | – |
| Cl.O=C(O)C1CCc2cc(Cn3ccnc3)ccc2C1 (stereo unspecified) | 2.22 | 49 | 69 | 88 | 1400 | – | 4.79 | – | – | – | – | – | – |
| C/C(=C\c1ccc(Cc2cncs2)cc1)C(=O)O | – | – | – | 44 | 220 | – | – | – | – | – | – | – | – |
| O=C([O-])c1ccc2c(c1)CCC(Cc1cncs1)C2.[Na+] (stereo unspecified) | 2.55 | 78 | 88 | 93 | 140 | 75 | 5.26 | 87 | 90 | – | – | – | – |
| O=C(O)CCCC/C=C(\c1ccccc1)c1cccnc1 [(E)-ISBOGREL] | – | – | – | 96 | 250 | – | – | – | – | 40 | 75 | 80 | – |
| Cc1c(Cn2ccnc2)c2ccccc2n1CCC(=O)O [DAZMEGREL] | 2.26 | 40 | 71 | 92 | 12000 | 29 | 5.36 | 46 | 11 | – | – | – | – |
| O=C(O)/C=C/c1ccc(Cc2cncs2)cc1 | – | – | – | 39 | 1500 | – | – | – | – | – | – | – | – |
| O=C([O-])c1cccc2c1CCCC2CCc1cncs1.[Na+] (stereo unspecified) | 2.68 | 86 | 93 | 97 | 370 | 67 | 5.63 | 79 | 88 | – | – | – | – |
| Cl.O=C(O)c1ccc2c(c1)CC(Cn1ccnc1)C2 (stereo unspecified) | 3.57 | 74 | 90 | 95 | 6600 | 51 | 6.93 | 60 | 73 | – | – | – | – |
| O=C(O)c1cccc2c1CCC2CCn1ccnc1 (stereo unspecified) | – | – | – | 97 | 860 | – | – | – | – | – | – | – | – |
| O=C([O-])C1CCc2cc(Cc3cncs3)ccc2C1.[Na+] (stereo unspecified) | 2.65 | – | – | 69 | 1900 | – | 5.91 | – | – | – | – | – | – |
| O=C(O)c1ccc2c(c1)CCCC2CCn1ccnc1 (stereo unspecified) | 3.38 | 28 | 59 | 93 | 14000 | 46 | 10.05 | 53 | 84 | – | – | – | – |
| Cl.O=C(O)c1ccc2c(c1)CCC(Cn1ccnc1)C2 (stereo unspecified) | 2.91 | 88 | 93 | 98 | 1100 | 88 | 5.9 | 93 | 95 | – | 85 | – | 76 |
